High-throughput results deposited in PubChem BioAssay by The Scripps Research Institute Molecular Screening Center.
In the library only some 3% were active in any assay of this set; here they are far more common.
TAAR1 agonist: human TAAR1 agonists, primary screen, Fluo-8 calcium fluorescence, CHO RD-HGA16 cells | AID 624467, 2012 | 360,000 tested, 0.99% active | activation, % at 3 µM | vehicle wells 0%, saturating PEA agonist 100%;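 active = activation above the mean activation of all test compounds in the run plus 3 SD, cut at about 38% in these data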
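Repeats: no replicates (n 1) | Material: CHO-derived RD-HGA16 cells with stable Gα16 and human TAAR1 | Technique: Kinetic Fluo-8 calcium fluorescence | Schedule: 17-24 h seeding, 75 min 37 °C dye, 30 min RT | Evaluation: % activation from peak over basal fluorescence ratio, DMSO-to-PEA scaled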
TAAR1 antagonist: human TAAR1 antagonists, primary screen, Fluo-8 calcium fluorescence, CHO RD-HGA16 cells | Trace amine-associated receptor 1 (Homo sapiens), Q96RJ0 | 360,000 tested, 1.5% active | inhibition, % at 3 µM | antagonist;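 active = inhibition above a per-plate cutoff, the mean inhibition of test compounds on that plate plus 3 SD, cut at about 49% in these data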;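 note: 0% = DMSO plus EC80 beta-PEA response and 100% = DMSO alone without agonist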
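test system = CHO RD-HGA16 cells bearing hTAAR1 | replication = singlicate | controls = DMSO-only wells and EC80 β-PEA-stimulated wells | reagent = EC80 β-phenethylamine stimulus | read-out basis = percent inhibition of PEA-evoked calcium signal, max/basal emission ratio | schedule = seeding 17-24 h prior, 75-min 37 °C, 30-min RT dye loading | signal = kinetic Fluo-8 calcium fluorescence measurement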
CHRM4 agonist: human M4 muscarinic receptor agonists, primary screen, CHO-K1 cells, Fluo-8 calcium fluorescence | CHO-K1 hM4/Gqi5; vehicle 0%, full acetylcholine response 100% | activation, % at 3 µM | 360,000 tested, 0.14% active | AID 624127, 2012;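 active = activation above the run mean over all test wells plus 3 SD, cut at about 32% in these data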;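 note: peak over basal fluorescence ratio per well then scaled between controls; 0% = DMSO wells and 100% = acetylcholine at EC100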
Target sequence (P08173 whole entry, looked up): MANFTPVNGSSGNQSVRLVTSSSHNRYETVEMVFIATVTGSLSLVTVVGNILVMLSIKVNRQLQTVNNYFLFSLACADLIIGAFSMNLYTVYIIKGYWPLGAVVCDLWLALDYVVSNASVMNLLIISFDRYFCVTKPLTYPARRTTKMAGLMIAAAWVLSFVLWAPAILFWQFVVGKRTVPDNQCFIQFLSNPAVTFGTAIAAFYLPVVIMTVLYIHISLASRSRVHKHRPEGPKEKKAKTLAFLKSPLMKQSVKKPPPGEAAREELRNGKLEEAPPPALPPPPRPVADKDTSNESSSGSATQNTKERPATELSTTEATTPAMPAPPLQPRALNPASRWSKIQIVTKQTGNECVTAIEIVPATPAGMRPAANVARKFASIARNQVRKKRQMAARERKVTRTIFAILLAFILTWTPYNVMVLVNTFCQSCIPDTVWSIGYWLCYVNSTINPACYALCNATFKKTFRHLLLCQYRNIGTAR
M4 antag: human M4 muscarinic receptor antagonists, primary screen, CHO cells, Fluo-8 calcium fluorescence; 360,000 tested, 0.73% active; inhibition, % at 3 µM; Muscarinic acetylcholine receptor M4 (Homo sapiens), P08173; CHO-hM4 cells, ACh EC80;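 active = inhibition above its plate's cutoff, the mean inhibition of sample wells plus 3 SD, cut at about 27% in these data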;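 note: 0% = acetylcholine EC80 with DMSO and 100% = DMSO without agonist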
CHRM4 PAM: human M4 muscarinic receptor positive allosteric modulators, primary screen, CHO-K1 cells, Fluo-8 calcium fluorescence | CHO-K1 hM4/Gqi5, ACh EC20; 0% = ACh EC20, 100% = maximal ACh | 360,000 tested, 0.4% active | AID 624126, 2012 | Muscarinic acetylcholine receptor M4 (Homo sapiens), P08173 | activation, % at 3 µM;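 active = activation above its plate's cutoff, the mean activation of sample wells plus 3 SD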
nonsel antag count: nonselective antagonists in TAAR1 counter-screen cells, counter-screen for hTAAR1 antagonist project, cell-based, fluorescence, calcium; shares compounds with TAAR1 antagonist; counterscreen cell line, antagonist mode; inhibition, % at 3 µM; 2,400 tested, 77% active; AID 651780, 2012; in the data active = inhibition above about 22%;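 note: CHO-Ga16 host cells stimulated with ATP at an EC80 level; 0% = agonist EC80 plus vehicle and 100% = vehicle without agonist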
TAAR1 ant conf: human TAAR1 antagonists, retest of hits, confirmation, cell-based, fluorescence. AID 651785, 2012. 2,400 tested, 40% active. TAAR1-expressing cells, fluorescence antagonist read-out. inhibition, % at 3 µM. shares compounds with TAAR1 antagonist; in the data active = inhibition above about 49%;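 note: CHO-Ga16 host cells challenged with agonist PEA near its EC80; 0% = agonist at EC80 plus vehicle and 100% = vehicle with no agonist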
Ga16 ag counter: calcium activation in Ga16-expressing cells, counter-screen for TAAR1 antagonist project, cell-based, fluorescence; agonist counterscreen; 2,400 tested, 18% active; AID 651953, 2012; shares compounds with TAAR1 antagonist; activation, % at 3 µM; in the data active = activation above about 12%;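 note: 0% = vehicle wells and 100% = saturating stimulus response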
TAAR1 ag count: TAAR1 activation by candidate antagonists – cell-based, fluorescence, counter-screen for TAAR1 antagonist project; 2,400 tested, 2% active; hTAAR1 cell line, agonist mode; shares compounds with TAAR1 antagonist; activation, % at 3 µM; AID 651955, 2012; in the data active = activation above about 37%;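 note: CHO cells stably expressing TAAR1 with calcium dye readout; 0% = DMSO vehicle and 100% = full agonist response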
Starred values were filed as active, the others as inactive; / = no result shown.

SMILES | TAAR1 agonist | TAAR1 antagonist | CHRM4 agonist | M4 antag | CHRM4 PAM | nonsel antag count | TAAR1 ant conf | Ga16 ag counter | TAAR1 ag count
Cc1ccc(CNC(=O)c2ccc(COc3ccccc3)cc2)cc1 | 5 | 53* | 0 | -5 | 3 | 14 | 14 | 2 | 2
COCCNC(=O)C1(C)CCCN(C(=O)c2ccccc2)C1 (stereo unspecified) | 1 | 13 | 1 | 5 | 0 | / | / | / | /
CCOc1ccc(NC(=O)CCN2C(=O)C3CCCCC3C2=O)cc1OCC (stereo unspecified) | 1 | 5 | 1 | -2 | 1 | / | / | / | /
O=C1CCC(=O)c2ccc3c4c(ccc1c24)CC3 | 0 | 14 | 3 | -8 | 12 | / | / | / | /
COc1cc2c(cc1NC(=O)COc1ccccc1OC)oc1ccccc12 | 1 | 12 | 0 | 2 | 6 | / | / | / | /
O=C(C1CCN(S(=O)(=O)c2cccc3cccnc23)CC1)N1CCn2c1nc1ccccc12 | 9 | 60* | 7 | -14 | 5 | 28* | 44 | 8 | 7
C#CCOCCOCCOCCNc1nc(N2CCN(C(=O)[C@H](CCCN=C(N)N)n3cc(C(N)[C@@H](C)CC)nn3)CC2)nc(N2CCN(C(=O)[C@H](CCCCN)n3cc([C@@H](N)[C@H](C)CC)nn3)CC2)n1 (stereo partly specified) | 12 | 109* | 0 | 9 | 1 | 6 | 10 | 9 | 1
CC(C)(C)c1ccc(OCc2ccc(C(=O)Nc3cccnc3)o2)cc1 | 9 | 75* | 23 | 25 | -16 | 50* | 61* | 11 | 12
CN1C=CC(C(C(N)=O)c2ccccc2)c2ccccc21 (stereo unspecified) | 3 | -3 | 1 | -10 | 11 | / | / | / | /
C=CCCC(=O)N1C[C@H]2CON(C)[C@H]2C[C@H]1c1ccc(N2CCCCC2)cc1 | 1 | -5 | 1 | -6 | -4 | / | / | / | /
CCOC(=O)N/N=C/c1c(C)c(C(=O)c2ccc(F)cc2)n2ccccc12 | 2 | 68* | 0 | 5 | -5 | 22* | 44 | 3 | -1
O=C(OCC(=O)N1CCN(C(=O)c2ccco2)CC1)c1cc(-c2cccc(Br)c2)nc2ccccc12 | 17 | 58* | 9 | 28* | -23 | 34* | 44 | 5 | 1
CC(NC(=O)c1cccc(S(=O)(=O)N2CCCCCC2)c1)c1ccccc1 (stereo unspecified) | -2 | -3 | 2 | -3 | -3 | / | / | / | /
O=C1NC[C@@H](c2ccccc2)OC(=O)[C@H](Cc2ccc(F)cc2)C/C=C\C[C@@H]1CC(=O)N(CCO)Cc1ccccc1 | 27 | 67* | 27 | 27* | -13 | 20 | 44 | 9 | 7
Cc1ccc(S(=O)(=O)N2CCOCC2)cc1C(=O)Nc1ccc(-c2cn3ccsc3n2)cc1 | 18 | 74* | 12 | 4 | -7 | 30* | 75* | 10 | 9
CNC(=O)OCc1nc(SSC(C)(C)C)n(C)c1COC(=O)NC | 0 | -7 | 1 | -7 | 1 | / | / | / | /
CC(C)COc1ccc(C(=O)N/N=C/c2ccoc2)cc1 | -1 | 62* | 0 | -4 | 6 | 13 | 37 | 8 | 10
C[C@@H]1CCCCO[C@H](CN(C)S(=O)(=O)c2cn(C)cn2)[C@@H](C)CN([C@H](C)CO)C(=O)c2cc(NC(=O)CCCN(C)C)ccc2O1 | 2 | 7 | / | / | / | / | / | / | /
Cc1ccc(C)c(NC(=O)COc2cccc3c2CCN(Cc2ccccc2)C3=O)c1 | 8 | 63* | 6 | -6 | -4 | 27* | 39 | 5 | 2
O=C(CCCOc1ccc(Cl)cc1Cl)N1CCCc2ccccc21 | 6 | 50* | -2 | 7 | 6 | 14 | 12 | 0 | -1
COC(=O)/C=C1\Nc2ccc(Cl)cc2C(=O)NC1=O | 0 | -16 | / | / | / | / | / | / | /
Cc1cccc(N2CCN(C(=O)c3ccc(Cl)c(NC4=NC5CS(=O)(=O)CC5S4)c3)CC2C)c1 (stereo unspecified) | 15 | 56* | 18 | 2 | -5 | 26* | 43 | 8 | 8
Cc1ccc(OCC(=O)Nc2cccc(C)n2)c(C)c1 | 7 | 0 | 0 | 5 | -3 | / | / | / | /
COc1cccc(N2CCN(c3ncnc4c3cnn4-c3ccc(C)cc3C)CC2)c1 | 4 | 96* | 26 | 47* | -11 | 48* | 65* | 9 | 5
COc1ccc(CCNC(=O)CCN2C(=O)c3cccc4cccc(c34)C2=O)cc1OC | 2 | 7 | 4 | -10 | -1 | / | / | / | /
COC(=O)N1C[C@H](OCCCOCc2ccccc2)[C@H]2C[C@@H]1c1ccccc1O2 | -1 | -19 | / | / | / | / | / | / | /
O=C(Nc1nc(-c2nc3ccccc3s2)cs1)c1ccc(S(=O)(=O)N2CCOCC2)cc1 | 33 | 69* | 2 | 0 | 8 | 52* | 70* | 22* | 25
O=S(=O)(c1ccc(C(F)(F)F)cc1)N1CCCc2nc(-c3ccccc3)ccc21 | 3 | -14 | / | / | / | / | / | / | /
COc1cc(NC(=O)c2cc3ccccc3o2)c(OC)cc1Cl | 10 | 55* | 1 | -1 | -4 | 17 | 54* | 0 | 1
